Test results from ChEMBL document CHEMBL4825680, “Structure-based discovery of potent and selective small-molecule inhibitors targeting signal transducer and activator of transcription 3 (STAT3)” (Eur J Med Chem, 2021).
Activity calls are given as the source filed them. No cut-off for these calls is given here.

Tests used:
MDA-MB-468 [1] = assay: Induction of apoptosis in human MDA-MB-468 cells assessed as late apoptotic cells at 3 uM after 48 hrs by Annexin-V-FITC/propidium iodide staining based flow cytometric analysis (reference value: 1.25%); assay type: functional
[2] = Induction of apoptosis in human MDA231-LM2-4175 cells assessed as necrotic cells at 1 uM after 48 hrs by Annexin-V-FITC/propidium iodide staining based flow cytometric analysis (reference value: 0.531%); assay type: functional
[3] = Tmax in Sprague-Dawley rat at 10 mg/kg, po measured up to 24 hrs by LC-MS/MS analysis; assay type: ADME, organism-based; settings: in vivo
Method in brief: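 Male SD rats dosed orally at 10 mg/kg in DMSO/0.5% HPMC (5/95, v/v). Blood drawn at 0.25, 0.5, 1, 2, 4, 8 and 24 h for plasma. Plasma analysed by LC-MS/MS on a UPLC BEH phenyl column with 0.1% formic acid water/acetonitrile.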

[4] = AUC(0 to infinity) in Sprague-Dawley rat at 10 mg/kg, po measured up to 24 hrs by LC-MS/MS analysis; assay type: ADME, organism-based; parameters: route oral, dose 10 mg/kg, time <=24; settings: in vivo
Method in brief: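 Male SD rats given a single oral dose of 10 mg/kg in DMSO/0.5% HPMC (5/95, v/v). Blood was drawn at 0.25, 0.5, 1, 2, 4, 8 and 24 h, and plasma was analysed by LC-MS/MS on a BEH phenyl column with a formic acid water/acetonitrile mobile phase.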

[5] = Induction of apoptosis in human MDA231-LM2-4175 cells assessed as late apoptotic cells at 3 uM after 48 hrs by Annexin-V-FITC/propidium iodide staining based flow cytometric analysis (reference value: 2.60%); assay type: functional
MDA-MB-468 [6] = assay: Induction of apoptosis in human MDA-MB-468 cells assessed as necrotic cells at 3 uM after 48 hrs by Annexin-V-FITC/propidium iodide staining based flow cytometric analysis (reference value: 0.240%); assay type: functional
[7] = biological target: T1, Signal transducer and activator of transcription 1-alpha/beta (Homo sapiens) (UniProt P42224); assay: Inhibition of STAT1 phosphorylation at Y701 residue in human HCC70 cells at 0.3 to 3 uM after 3 hrs by Western blotting analysis; assay type: cell-based; settings: dose 0.3-3 µM
T1 sequence (whole entry): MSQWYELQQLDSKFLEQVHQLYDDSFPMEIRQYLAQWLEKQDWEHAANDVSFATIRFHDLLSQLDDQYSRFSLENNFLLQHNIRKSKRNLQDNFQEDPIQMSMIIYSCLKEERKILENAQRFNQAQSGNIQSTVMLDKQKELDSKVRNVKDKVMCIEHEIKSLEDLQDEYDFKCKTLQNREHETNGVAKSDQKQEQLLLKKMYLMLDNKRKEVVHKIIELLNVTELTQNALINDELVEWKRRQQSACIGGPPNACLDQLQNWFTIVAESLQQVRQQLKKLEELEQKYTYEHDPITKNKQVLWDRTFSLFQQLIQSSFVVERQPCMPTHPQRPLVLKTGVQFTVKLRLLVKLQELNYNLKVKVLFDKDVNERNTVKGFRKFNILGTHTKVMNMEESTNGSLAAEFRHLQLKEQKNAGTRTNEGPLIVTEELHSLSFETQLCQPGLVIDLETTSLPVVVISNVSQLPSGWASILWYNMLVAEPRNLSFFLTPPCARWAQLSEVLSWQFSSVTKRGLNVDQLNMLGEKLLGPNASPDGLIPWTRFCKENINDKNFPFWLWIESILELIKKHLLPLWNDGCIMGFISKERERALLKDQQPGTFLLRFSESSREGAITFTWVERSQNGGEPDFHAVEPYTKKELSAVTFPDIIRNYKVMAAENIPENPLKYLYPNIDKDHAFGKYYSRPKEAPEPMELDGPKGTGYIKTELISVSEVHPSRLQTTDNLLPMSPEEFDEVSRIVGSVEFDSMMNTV

MDA-MB-231 [8] = assay: Inhibition of colony formation in human MDA-MB-231 cells at 0.3 uM after 10 to 15 days by crystal violet staining based assay; assay type: functional, cell-based; settings: time 10-15 day
Method in brief: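 Cells seeded at 0.5×10^3–1×10^3 per well; compound added the next day. Medium and compound renewed every 2–3 days. After about 10–15 days, colonies fixed with 4% paraformaldehyde, stained with crystal violet, scanned and quantified by image analysis. Triplicate.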

[9] = biological target: T2, Signal transducer and activator of transcription 3 (Homo sapiens, UniProt P40763); assay: Inhibition of STAT3 in human MDA-MB-231 cells assessed as downregulation of Bcl-xL expression at 0.3 to 3 uM after 24 hrs by western blot analysis; assay type: cell-based; settings: dose 0.3-3 µM
T2 sequence (P40763 whole entry): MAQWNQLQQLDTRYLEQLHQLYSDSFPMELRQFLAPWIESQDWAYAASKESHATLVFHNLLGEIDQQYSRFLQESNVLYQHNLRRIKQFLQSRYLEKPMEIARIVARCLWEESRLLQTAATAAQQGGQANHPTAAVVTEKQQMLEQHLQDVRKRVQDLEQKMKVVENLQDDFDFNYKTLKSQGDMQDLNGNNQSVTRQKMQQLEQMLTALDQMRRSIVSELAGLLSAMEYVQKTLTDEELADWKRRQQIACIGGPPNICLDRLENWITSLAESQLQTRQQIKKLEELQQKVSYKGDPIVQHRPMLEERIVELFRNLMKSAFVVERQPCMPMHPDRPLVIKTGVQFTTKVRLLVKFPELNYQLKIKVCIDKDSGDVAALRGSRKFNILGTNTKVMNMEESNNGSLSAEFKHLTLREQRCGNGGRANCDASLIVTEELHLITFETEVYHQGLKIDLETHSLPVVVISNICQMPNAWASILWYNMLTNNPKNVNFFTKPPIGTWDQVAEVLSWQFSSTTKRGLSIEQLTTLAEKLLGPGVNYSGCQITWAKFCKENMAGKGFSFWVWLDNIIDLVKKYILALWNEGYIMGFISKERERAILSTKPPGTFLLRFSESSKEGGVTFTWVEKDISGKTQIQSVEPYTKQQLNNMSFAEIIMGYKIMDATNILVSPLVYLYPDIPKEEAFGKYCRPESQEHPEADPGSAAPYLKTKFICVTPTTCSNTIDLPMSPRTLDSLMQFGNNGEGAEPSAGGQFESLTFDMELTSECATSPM
Method in brief: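 TNBC cells given vehicle (0.1% DMSO) or graded compound levels for 24 h, lysed in RIPA with PMSF and phosphatase inhibitors. BCA-quantified lysate (20–50 µg) run on SDS-PAGE, transferred to PVDF, blocked in 5% BSA. Probed overnight at 4 °C for Bcl-xL, Mcl-1 and c-Myc, with β-actin. HRP secondary, ECL detection. Three independent experiments.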

MDA231-LM2-4175 = assay: Antitumor activity against human MDA231-LM2-4175 cells xenografted in mouse assessed as reduction in pY705-STAT3 expression at 5 to 15 mg/kg, iv administered once daily for 20 days by Western blotting analysis; assay type: functional, organism-based; settings: dose 5-15 mg/kg, time 20.0 day
MDA-MB-231 [10] = assay: Induction of apoptosis in human MDA-MB-231 cells assessed as late apoptotic cells at 1 uM after 48 hrs by Annexin-V-FITC/propidium iodide staining based flow cytometric analysis (Rvb =3.05%); assay type: functional
MDA-MB-231 [11] = assay: Inhibition of cell invasion in human MDA-MB-231 cells incubated for 12 hrs by crystal violet staining based transwell assay; assay type: functional; settings: dose 1-3 µM
Method in brief: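 Cells seeded at 1.5×10^4–3×10^4 per well in the upper chamber of 8.0 µm pore Transwell inserts and treated with graded compound for 12 h. Non-invading cells removed with cotton. Invaded cells fixed in 4% paraformaldehyde, stained with crystal violet, photographed and counted. Triplicate.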

[12] = biological target: T2, Signal transducer and activator of transcription 3; assay: Inhibition of phosphorylated STAT3 nuclear translocation in human MDA-MB-231 cells after 12 hrs by immunofluorescence analysis; assay type: cell-based; settings: dose 0.3-3 µM
Method in brief: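 MDA-MB-231 cells (constitutively active STAT3) treated with vehicle or compound for 12 h. Immunofluorescence staining with a p-STAT3-specific primary antibody and an Alexa Fluor secondary antibody.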

Breast cancer cell line = assay: Antitumor activity against patient-derived breast cancer cells xenografted in NOD/SCID mouse assessed as reduction in pY705-STAT3 expression at 5 to 15 mg/kg, iv administered once daily for 20 days by Western blotting analysis; assay type: functional, organism-based; settings: Homo sapiens, dose 5-15 mg/kg, time 20.0 day
[13] = Toxicity in NOD/SCID mouse xenografted with patient-derived breast cancer cells assessed as morphological change in kidney at 5 to 15 mg/kg, […] once daily for 20 days by HE staining based assay; assay type: organism-based; settings: in vivo, iv, dose 5-15 mg/kg, time 20 day
Method in brief: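 Female NOD-SCID mice implanted subcutaneously in the flank with about 2 mm³ TNBC PDX fragments. At about 100 mm³ tumour volume, randomised n=6/group: vehicle (PBS with 15% Cremophor EL), 5 or 15 mg/kg intraperitoneally daily. Killed at day 20; heart, liver, spleen, lung and kidney collected for morphological examination.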

[14] = biological target: T2, Signal transducer and activator of transcription 3; assay: Inhibition of STAT3 phosphorylation at Tyr705 residue in human MDA-MB-231 cells after 3 hrs by Western blotting analysis; assay type: cell-based; settings: dose 0.3-3 µM

**Q.** For O=C(Cc1c(-c2ccccc2)nc2ccccn12)Nc1ccc2c(c1)S(=O)(=O)C=C2, which Activity (MDA-MB-468 [1]) is on record?
**A.** 27.8%

**Q.** What about the Activity [2] of the same compound?
**A.** 1.1%

**Q.** And the Tmax [3]?
**A.** 1.67 h

**Q.** What about the AUC(0-inf) [4] of the same compound?
**A.** 56.1 ng·h/mL

**Q.** What about the Activity [5] of the same compound?
**A.** 5.71%

**Q.** What about the Activity (MDA-MB-468 [6]) of the same compound?
**A.** 1.33%

**Q.** And the inhibition [7]?
**A.** inactive

**Q.** What about the inhibition (MDA-MB-231 [8]) of the same compound?
**A.** Active

**Q.** And the inhibition [9]?
**A.** Active

**Q.** What about the Activity (MDA231-LM2-4175) of the same compound?
**A.** Active

**Q.** What about the Activity (MDA-MB-231 [10]) of the same compound?
**A.** 7.54%

**Q.** And the inhibition (MDA-MB-231 [11])?
**A.** Dose-Dependent Effect

**Q.** What about the inhibition [12] of the same compound?
**A.** Dose-Dependent Effect

**Q.** What about the Activity (Breast cancer cell line) of the same compound?
**A.** Active

**Q.** What about the Activity [13] of the same compound?
**A.** Non-Toxic

**Q.** And the inhibition [14]?
**A.** Dose-Dependent Effect
